The source of these data is ChEMBL document CHEMBL1134636, “Structure-activity studies on nociceptin analogues: ORL1 receptor binding and biological activity of cyclic disulfide-containing analogues of nociceptin peptides” (J Med Chem, 2001).

The target of experiment [1] is T1, Nociceptin receptor (Homo sapiens, UniProt P41146). Description: Efficacy for human ORL1 receptor expressing HEK293 cells. The class given is functional, cell-based. The gist of the method: (§1)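 Membranes from HEK-293 cells expressing human ORL1 (10 μg) were incubated for 30 min at 24 °C with peptides (0.01 nM to 10 μM) in 20 mM HEPES pH 7.4 with 100 mM NaCl, 10 mM MgCl₂, 1 mM EDTA, 5 μM GDP and 400 pM [³⁵S]GTPγS. Binding was read with WGA-coated SPA beads.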

Experiment [2] concerns the target T1, Nociceptin receptor. As to the kind of experiment: Displacement of [3H]NC from human ORL1 receptor expressing HEK293 cell membrane. The format is cell membranes. (In general: In a radioligand displacement assay an active substance lowers the binding of a labelled ligand.)
Experiment [3] has as its target T1, Nociceptin receptor. Description: Efficacy for human ORL1 receptor expressing HEK293 cell membrane. The class given is functional, cell-based. The gist of the method: as §1

Peptide text beside a SMILES is read from it.

T1 sequence (P41146 whole entry): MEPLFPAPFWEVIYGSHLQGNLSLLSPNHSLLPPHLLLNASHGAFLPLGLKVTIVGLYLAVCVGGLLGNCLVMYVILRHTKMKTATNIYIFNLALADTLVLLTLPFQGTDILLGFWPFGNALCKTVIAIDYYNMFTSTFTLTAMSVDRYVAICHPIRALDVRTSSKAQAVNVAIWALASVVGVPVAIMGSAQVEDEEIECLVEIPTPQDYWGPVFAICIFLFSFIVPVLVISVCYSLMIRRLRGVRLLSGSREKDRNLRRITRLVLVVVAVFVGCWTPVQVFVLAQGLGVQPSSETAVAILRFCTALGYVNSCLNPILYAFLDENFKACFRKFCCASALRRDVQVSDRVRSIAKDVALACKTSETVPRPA

As to `C[C@@H](O)[C@H](NC(=O)[C@H](Cc1ccccc1)NC(=O)CNC(=O)CNC(=O)[C@@H](N)Cc1ccccc1)C(=O)NCC(=O)N[C@H]1CSSC[C@@H](C(=O)N[C@@H](CCCN=C(N)N)C(=O)N[C@@H](CCCCN)C(N)=O)NC(=O)[C@H](CO)NC(=O)[C@H](CCCCN)NC(=O)[C@H](CCCN=C(N)N)NC1=O` (HELM PEPTIDE1{F.G.G.F.T.G.C.R.K.S.C.R.K.[am]}$PEPTIDE1,PEPTIDE1,7:R3-11:R3$$$V2.0), in experiment [1], the EC50 came out at 156 nM. In experiment [2], this compound had an IC50 of 3.04 nM. The compound also yielded an Emax in experiment [3] of 120%.

Usually EC50 stands for the concentration needed to bring the measured effect to its halfway point. High values mean weaker potency, low ones greater potency. By IC50 is commonly meant the concentration needed to halve the response being measured. Higher therefore signals lower potency. The term Emax denotes the greatest response seen or fitted, relative to the assay's reference.
